Measurements taken from ChEMBL document CHEMBL4339192, “De Novo Designed Amphipathic α-Helical Antimicrobial Peptides Incorporating Dab and Dap Residues on the Polar Face To Treat the Gram-Negative Pathogen, Acinetobacter baumannii” (J Med Chem, 2019).
Where a SMILES comes first, the peptide text is derived from it. [ ]: non-standard residue; d: D form. Dap = NC[C@H](N)C(=O)O

Tests used:
[1] = system: Acinetobacter baumannii; assay: Antibacterial activity against Acinetobacter baumannii isolate 1002956 measured after 24 hrs by microtiter dilution method; type: functional; settings: isolate 1002956, 24 h
In short: (§1)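 Broth microdilution in Mueller-Hinton (MH) medium. […] Plates were incubated 24 h at 37 °C. MIC was the lowest peptide concentration that inhibited growth, based on three sets of replicates.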

[2] = system: Acinetobacter baumannii; assay: Antibacterial activity against Acinetobacter baumannii isolate 1010282 measured after 24 hrs by microtiter dilution method; type: functional; settings: isolate 1010282, 24 h; in short: as §1
[3] = system: Acinetobacter baumannii; assay: Antibacterial activity against Acinetobacter baumannii 649 measured after 24 hrs in presence of 25% human serum by microtiter dilution method; type: functional; settings: Acinetobacter baumannii, 649, 24 h
In short: (§2)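 Blood strain 649 was tested by MH broth microdilution with and without 25% (v/v) human serum added to the medium. The test used a final inoculum of 5 × 10^5 cfu/mL and incubation at 37 °C. The ratio is the MIC in serum over the MIC in MH alone.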

[4] = Therapeutic index, ratio of HC50 for human RBC to MIC for polymyxin B/colistin-resistant Acinetobacter baumannii M89949; type: toxicity; settings: human red blood cells, read-out: TI
In short: (§3)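 T.I. = HC50/MIC. For HC50, peptide (quantified by amino acid analysis) was two-fold serially diluted over 12 concentrations up to 1000 μg/mL. It was incubated with 1% fresh human erythrocytes in PBS, pH 7.4, for 18 h at 37 °C. After 800g centrifugation, hemoglobin was read at 570 nm against water (100%) and no-peptide (0%) controls. HC50 came from a lysis-versus-concentration plot, average of 3 replicates.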

[5] = Therapeutic index, ratio of HC50 for human RBC to MIC for polymyxin B/colistin-resistant Acinetobacter baumannii M89963; type: toxicity; settings: human red blood cells, read-out: TI; in short: as §3
[6] = system: Acinetobacter baumannii; assay: Antibacterial activity against Acinetobacter baumannii isolate 963618 measured after 24 hrs by microtiter dilution method; type: functional; settings: isolate 963618, 24 h; in short: as §1
[7] = Therapeutic index, ratio of HC50 for human RBC to MIC for polymyxin B/colistin-resistant Acinetobacter baumannii M89953; type: toxicity; settings: human red blood cells, read-out: TI; in short: as §3
[8] = system: Acinetobacter baumannii; assay: Antibacterial activity against Acinetobacter baumannii isolate 9383370 measured after 24 hrs by microtiter dilution method; type: functional; settings: isolate 9383370, 24 h; in short: as §1
[9] = system: Acinetobacter baumannii; assay: Antibacterial activity against polymyxin B/colistin-resistant Acinetobacter baumannii M89953 measured after 24 hrs by microtiter dilution method; type: functional; settings: M89953, 24 h; in short: as §1
[10] = system: Acinetobacter baumannii; assay: Antibacterial activity against polymyxin B/colistin-resistant Acinetobacter baumannii M89949 measured after 24 hrs by microtiter dilution method; type: functional; settings: M89949, 24 h; in short: as §1
[11] = system: Acinetobacter baumannii; assay: Antibacterial activity against Acinetobacter baumannii isolate 961997 measured after 24 hrs by microtiter dilution method; type: functional; settings: isolate 961997, 24 h; in short: as §1
[12] = system: Acinetobacter baumannii; assay: Antibacterial activity against Acinetobacter baumannii isolate 1017395 measured after 24 hrs by microtiter dilution method; type: functional; settings: isolate 1017395, 24 h; in short: as §1
[13] = system: Acinetobacter baumannii; assay: Antibacterial activity against Acinetobacter baumannii isolate 1007660 measured after 24 hrs by microtiter dilution method; type: functional; settings: isolate 1007660, 24 h; in short: as §1
[14] = system: Acinetobacter baumannii; assay: Antibacterial activity against polymyxin B/colistin-resistant Acinetobacter baumannii M89952 measured after 24 hrs by microtiter dilution method; type: functional; settings: M89952, 24 h; in short: as §1
[15] = system: Acinetobacter baumannii; assay: Antibacterial activity against Acinetobacter baumannii isolate 1018887 measured after 24 hrs by microtiter dilution method; type: functional; settings: isolate 1018887, 24 h; in short: as §1
[16] = system: Acinetobacter baumannii; assay: Antibacterial activity against Acinetobacter baumannii isolate 952654 measured after 24 hrs by microtiter dilution method; type: functional; settings: isolate 952654, 24 h; in short: as §1
[17] = Therapeutic index, ratio of HC50 for human RBC to MIC for polymyxin B/colistin-resistant Acinetobacter baumannii M89955; type: toxicity; settings: human red blood cells, read-out: TI; in short: as §3
[18] = Therapeutic index, ratio of HC50 for human RBC to MIC for polymyxin B/colistin-resistant Acinetobacter baumannii M89952; type: toxicity; settings: human red blood cells, read-out: TI; in short: as §3
[19] = system: Acinetobacter baumannii; assay: Antibacterial activity against Acinetobacter baumannii isolate 964304 measured after 24 hrs by microtiter dilution method; type: functional; settings: isolate 964304, 24 h; in short: as §1
[20] = system: Acinetobacter baumannii; assay: Antibacterial activity against Acinetobacter baumannii isolate 968886 measured after 24 hrs by microtiter dilution method; type: functional; settings: isolate 968886, 24 h; in short: as §1
[21] = system: Acinetobacter baumannii; assay: Antibacterial activity against Acinetobacter baumannii isolate 1035166 measured after 24 hrs by microtiter dilution method; type: functional; settings: isolate 1035166, 24 h; in short: as §1
[22] = system: Acinetobacter baumannii; assay: Antibacterial activity against polymyxin B/colistin-resistant Acinetobacter baumannii M89941 measured after 24 hrs by microtiter dilution method; type: functional; settings: M89941, 24 h; in short: as §1
[23] = system: Acinetobacter baumannii; assay: Antibacterial activity against Acinetobacter baumannii isolate 1035794 measured after 24 hrs by microtiter dilution method; type: functional; settings: isolate 1035794, 24 h; in short: as §1
[24] = Therapeutic index, ratio of HC50 for human RBC to MIC for polymyxin B/colistin-resistant Acinetobacter baumannii M89941; type: toxicity; settings: human red blood cells, read-out: TI; in short: as §3
[25] = system: Acinetobacter baumannii; assay: Antibacterial activity against polymyxin B/colistin-resistant Acinetobacter baumannii M89963 measured after 24 hrs by microtiter dilution method; type: functional; settings: M89963, 24 h; in short: as §1
[26] = system: Acinetobacter baumannii; assay: Antibacterial activity against polymyxin B/colistin-resistant Acinetobacter baumannii M89955 measured after 24 hrs by microtiter dilution method; type: functional; settings: M89955, 24 h; in short: as §1
[27] = system: Acinetobacter baumannii; assay: Antibacterial activity against Acinetobacter baumannii isolate 977751 measured after 24 hrs by microtiter dilution method; type: functional; settings: isolate 977751, 24 h; in short: as §1
[28] = system: Acinetobacter baumannii; assay: Antibacterial activity against Acinetobacter baumannii isolate 981650 measured after 24 hrs by microtiter dilution method; type: functional; settings: isolate 981650, 24 h; in short: as §1
[29] = Hemolytic activity against human RBC measured after 18 hrs by spectrophotometric method; type: ADME, cell-based, Erythrocyte; settings: human red blood cells (erythrocytes)
In short: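 Peptide (amount by amino acid analysis), two-fold serial dilutions at 12 concentrations up to 1000 μg/mL, with 1% human erythrocytes in PBS pH 7.4, 37 °C, 18 h. Unlysed cells removed by centrifugation (800g); hemoglobin read at 570 nm. Water-lysed cells = 100%, no-peptide cells = 0%. HC50 from plot of % lysis vs concentration (μM), average of 3 replicates.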

[30] = system: Acinetobacter baumannii; assay: Antibacterial activity against Acinetobacter baumannii isolate 965463 measured after 24 hrs by microtiter dilution method; type: functional; settings: isolate 965463, 24 h; in short: as §1
[31] = system: Acinetobacter baumannii; assay: Ratio of MIC for Acinetobacter baumannii 649 measured in presence of 25% human serum to MIC for Acinetobacter baumannii 649 in absence of 25% human serum; type: functional; in short: as §2
[32] = system: Acinetobacter baumannii; assay: Antibacterial activity against Acinetobacter baumannii 649 measured after 24 hrs by microtiter dilution method; type: functional; settings: Acinetobacter baumannii, 649, 24 h; in short: as §1
[33] = system: Acinetobacter baumannii; assay: Antibacterial activity against polymyxin B/colistin-resistant Acinetobacter baumannii M89951 measured after 24 hrs by microtiter dilution method; type: functional; settings: M89951, 24 h; in short: as §1
[34] = system: Acinetobacter baumannii; assay: Antibacterial activity against Acinetobacter baumannii isolate 1021371 measured after 24 hrs by microtiter dilution method; type: functional; settings: isolate 1021371, 24 h; in short: as §1
[35] = system: Acinetobacter baumannii; assay: Antibacterial activity against Acinetobacter baumannii isolate 963659 measured after 24 hrs by microtiter dilution method; type: functional; settings: isolate 963659, 24 h; in short: as §1
[36] = system: Acinetobacter baumannii; assay: Antibacterial activity against Acinetobacter baumannii isolate 1010245 measured after 24 hrs by microtiter dilution method; type: functional; settings: isolate 1010245, 24 h; in short: as §1
[37] = system: Acinetobacter baumannii; assay: Antibacterial activity against Acinetobacter baumannii isolate 1001611 measured after 24 hrs by microtiter dilution method; type: functional; settings: isolate 1001611, 24 h; in short: as §1
[38] = Therapeutic index, ratio of HC50 for human RBC to MIC for polymyxin B/colistin-resistant Acinetobacter baumannii M89951; type: toxicity; settings: human red blood cells, read-out: TI; in short: as §3

CC(=O)N[C@H](CCCCN)C(=O)N[C@H](CC(C)C)C(=O)N[C@@H](CN)C(=O)N[C@H](CO)C(=O)N[C@H](CC(C)C)C(=O)N[C@H](CC(C)C)C(=O)N[C@@H](CN)C(=O)N[C@@H](C(=O)N[C@H](CC(C)C)C(=O)N[C@H](CO)C(=O)N[C@@H](CN)C(=O)N[C@H](C)C(=O)N[C@H](C)C(=O)N[C@H](C)C(=O)N[C@H](C)C(=O)N[C@H](C)C(=O)N[C@H](CC(C)C)C(=O)N[C@@H](CN)C(=O)N[C@@H](C(=O)N[C@H](CC(C)C)C(=O)N[C@H](CC(C)C)C(=O)N[C@@H](CN)C(=O)N[C@H](C)C(=O)N[C@H](CC(C)C)C(=O)N[C@H](CO)C(=O)N[C@@H](CN)C(N)=O)[C@H](C)O)[C@H](C)O (Ac-[dK][dL][Dap][dS][dL][dL][Dap][dT][dL][dS][Dap][dA][dA][dA][dA][dA][dL][Dap][dT][dL][dL][Dap][dA][dL][dS][Dap]-NH2)
2.2: selectivity ratio [4] | selectivity ratio [5] | selectivity ratio [7] | selectivity ratio [17] | selectivity ratio [18] | selectivity ratio [24] | selectivity ratio [38]
1.6 µM: MIC [1] | MIC [2] | MIC [6] | MIC [8] | MIC [9] | MIC [14] | MIC [20] | MIC [22] | MIC [23] | MIC [25] | MIC [26] | MIC [28] | MIC [37]
4 - 16: Ratio [31]
2900 nM: HC50 at 18 h [29]
12.5 µM: MIC [3]
6.4 µM: MIC [16]
0.8 µM: MIC [10] | MIC [27] | MIC [32] | MIC [33] | MIC [34] | MIC [36]
3.2 µM: MIC [11] | MIC [12] | MIC [13] | MIC [15] | MIC [19] | MIC [21] | MIC [30] | MIC [35]
